Data published in ChEMBL document CHEMBL3351262, “Design and synthesis of new benzimidazole-carbazole conjugates for the stabilization of human telomeric DNA, telomerase inhibition, and their selective action on cancer cells” (J Med Chem, 2014).
Activity calls are given as the source filed them. The calls are words filed in the database; no cut-off is given here.

How the values were obtained:
Calf thymus DNA [1] = assay: Binding affinity to calf thymus DNA in 10 mM pH 7.4 Tris-Hcl buffer containing 0.1 mM EDTA and 40 mM NaCl by CD spectroscopy; conditions: Bos taurus
[2] = Selectivity index, ratio of Kd for calf thymus DNA to Kd for human Hum21 [5'-G3(T2AG3)3-3'] G-quadruplex DNA
Outline: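 Selectivity is the ratio of fluorescence-titration Kd for CT DNA (Tris-HCl pH 7.4, 40 mM NaCl, 0.1 mM EDTA) to Kd for preformed Hum21 G4 DNA (Tris-HCl pH 7.4, 0.1 M NaCl/KCl, 0.1 mM EDTA).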

Homo sapiens [3] = species on record: Homo sapiens; assay: Stabilization of 32P-ATP labeled human Hum21 [5'-G3(T2AG3)3-3'] G-quadruplex DNA assessed as protection against S1 nuclease-mediated degradation at 2.5 to 5 uM pre-incubated for 4 hrs before S1 nuclease addition by PAGE method
Outline: (§1)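 5′-32P-labelled Hum21 was mixed with cold DNA and annealed in KCl; lanes were run in 50 mM KCl. G4 DNA was pre-incubated with ligand for 4 h. 2 μM DNA was digested with 20 U S1 nuclease for 2 min, quenched with acetate/CT DNA/EDTA stop buffer, and ethanol precipitated. Products ran on a 15% polyacrylamide urea sequencing gel beside an A+G ladder and were imaged by phosphorimager.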

[4] = Displacement of thiazole orange from calf thymus double stranded DNA in presence of 10 mM pH 7.4 Tris-Hcl buffer containing 0.1 mM EDTA and […] by fluorescent intercalator displacement assay; design: species or system Bos taurus
HEK-293T [5] = assay: Cytotoxicity against transformed HEK293T cells after 72 hrs by MTT assay; type: functional, cell-based; conditions: Homo sapiens
Outline: (§2)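 Cells were seeded at 15.0 × 10³/well and grown 72 h to >70% confluency. They were treated with ligand or 0.1% DMSO in 10% FBS for 72 h at 37 °C, 5% CO2, then given fresh DMEM/10% FBS. MTT (5 mg/mL stock) was added for 4 h, formazan dissolved in DMSO, and read at 595 nm. Viability was normalized to untreated cells after DMSO-blank subtraction. Doses were run in triplicate, with at least three independent experiments.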

[6] = Binding affinity to human Hum21 [5'-G3(T2AG3)3-3'] G-quadruplex DNA at 5 uM in 10 mM pH 7.4 Tris-Hcl buffer containing 0.1 mM EDTA and 0.1 M NaCl by UV-Vis absorption sperctrometry
HeLa [7] = assay: Induction of apoptosis in human HeLa cells assessed as nuclear fragmentation at 10 uM after 12 hrs by propidium iodide staining based FACS analysis; type: functional, cell-based
A549 [8] = assay: Cytotoxicity against human A549 cells at 0.5 to 8 uM after 72 hrs by MTT assay; type: functional, cell-based
Outline: as §2

Homo sapiens [9] = species on record: Homo sapiens; assay: Binding affinity to human Hum21 [5'-G3(T2AG3)3-3'] G-quadruplex DNA in 10 mM pH 7.4 Tris-Hcl buffer containing 0.1 mM EDTA and […] by CD spectroscopy
Homo sapiens [10] = species on record: Homo sapiens; assay: Induction of formation of human Hum21 [5'-G3(T2AG3)3-3'] G-quadruplex DNA at [compound]/[DNA] ratio of 5 in 10 mM pH 7.4 Tris-Hcl buffer containing 0.1 mM EDTA and […] by CD spectroscopy
Outline: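 Hum21 was folded in the presence of ligand at the stated [L]:[DNA] ratio in 10 mM Tris-HCl pH 7.4, 0.1 mM EDTA, 0.1 M KCl or NaCl. Annealing was 95 °C for 5 min with slow cooling to 24 °C over 24 h. Topology was read from CD spectra recorded at 20 °C.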

HFF [11] = assay: Induction of apoptosis in HFF cells assessed as nuclear fragmentation at 10 uM after 12 hrs by propidium iodide staining based FACS analysis; type: cell-based; conditions: human
HEK-293T [12] = assay: Cytotoxicity against transformed HEK293T cells at 2 and 5 uM after 15 days by MTT assay; conditions: Homo sapiens
HFF [13] = assay: Cytotoxicity against HFF cells at 0.5 to 8 uM after 72 hrs by MTT assay; type: cell-based; conditions: human
Outline: as §2

[14] = Displacement of thiazole orange from human Hum21 [5'-G3(T2AG3)3-3'] G-quadruplex DNA in presence of 10 mM pH 7.4 Tris-Hcl buffer containing 0.1 mM EDTA and […] by fluorescent intercalator displacement assay
[15] = target: T1, Telomerase reverse transcriptase (Homo sapiens, UniProt O14746); assay: Total inhibition of telomerase isolated form human A549 cells by TRAP-LIG assay
HeLa [16] = assay: Cytotoxicity against human HeLa cells at 2 and 5 uM after 15 days by MTT assay
HEK-293T [17] = assay: Cytotoxicity against transformed HEK293T cells at 0.5 to 8 uM after 72 hrs by MTT assay; type: functional, cell-based; conditions: Homo sapiens
Outline: as §2

[18] = Drug uptake in nucleus of human HeLa cells at 10 uM after 12 hrs by confocal microscopy; type: ADME, cell-based
Outline: (§3)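 Cells were grown on glass coverslips and treated with 10 μM ligand for 12 h. They were washed in DPBS, fixed in 4% paraformaldehyde for 10 min, and permeabilized with 0.1% Triton X-100 for 5 min. Nuclei were counterstained with propidium iodide. Blue ligand fluorescence and nuclear localization were imaged by confocal microscopy.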

[19] = Binding affinity to human Hum21 [5'-G3(T2AG3)3-3'] G-quadruplex DNA at 0.4 uM in 10 mM pH 7.4 Tris-Hcl buffer containing 0.1 mM EDTA and 0.1 mM NaCl by fluorescence spectroscopy
[20] = Drug uptake in cytoplasm of HFF cells at 10 uM after 12 hrs by confocal microscopy; type: ADME, cell-based; conditions: human
Outline: as §3

[21] = Binding affinity to human Hum21 [5'-G3(T2AG3)3-3'] G-quadruplex DNA at 0.4 uM in 10 mM pH 7.4 Tris-Hcl buffer containing 0.1 mM EDTA and […] by fluorescence spectroscopy
A549 [22] = assay: Cytotoxicity against human A549 cells after 72 hrs by MTT assay; type: functional, cell-based; conditions: A549, 72 h
Outline: as §2

Homo sapiens [23] = species on record: Homo sapiens; assay: Binding affinity to human Hum21 [5'-G3(T2AG3)3-3'] G-quadruplex DNA assessed as change in melting temperature in 10 mM pH 7.4 Tris-Hcl buffer containing 0.1 mM EDTA and […] measured after 12 hrs by UV-Vis absorption sperctrometry (reference value: 7 to 13 degC)
HeLa [24] = assay: Cytotoxicity against human HeLa cells after 72 hrs by MTT assay; type: functional, cell-based
Outline: as §2

HeLa [25] = assay: Induction of apoptosis in human HeLa cells at 10 uM after 12 hrs by Annexin V and propidium iodide staining based FACS analysis; type: functional
Outline: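 HeLa cells were seeded at 0.25 million per well, and after 24 h exposed to 10 μM ligand for 12 h. Cells were washed, trypsinized and resuspended in HEPES binding buffer (0.14 M NaCl, 2.5 mM CaCl2). They were stained with Annexin V-FITC and PI (final 1 μg/mL, 5 min), then analyzed by flow cytometry. Gated Annexin-only-positive cells were scored as apoptotic.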

[26] = Binding affinity to human Hum21 [5'-G3(T2AG3)3-3'] G-quadruplex DNA at 5 uM in 10 mM pH 7.4 Tris-Hcl buffer containing 0.1 mM EDTA and 0.1 M KCl by UV-Vis absorption sperctrometry
[27] = Displacement of thiazole orange from telomeric duplex DNA (unknown origin) in presence of 10 mM pH 7.4 Tris-Hcl buffer containing 0.1 mM EDTA and […] by fluorescent intercalator displacement assay
Calf thymus DNA [28] = assay: Binding affinity to calf thymus DNA in 10 mM pH 7.4 Tris-Hcl buffer containing 0.1 mM EDTA and 40 mM NaCl by fluorescence spectroscopy; type: nucleic-acid assay, Bos taurus
Outline: (§4)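 CT DNA was in the same Tris/EDTA buffer with 40 mM NaCl. 0.4 μM ligand was titrated with preformed DNA, incubated 10 min at 20 °C, and excited at 300 or 330 nm. Kd and binding stoichiometry n came from the emission titration.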

Homo sapiens [29] = species on record: Homo sapiens; assay: Binding affinity to human Hum21 [5'-G3(T2AG3)3-3'] G-quadruplex DNA assessed as change in melting temperature in 10 mM pH 7.4 Tris-Hcl buffer containing 0.1 mM EDTA and 0.1 mM NaCl […] (reference value: 7 to 10 degC)
HeLa [30] = assay: Cytotoxicity against human HeLa cells at 0.5 to 8 uM after 72 hrs by MTT assay; type: functional, cell-based
Outline: as §2

[31] = target: T1, Telomerase reverse transcriptase; assay: Inhibition of telomerase isolated form human A549 cells by TRAP-LIG assay
Calf thymus DNA [32] = assay: Binding affinity to calf thymus DNA at 0.4 uM in 10 mM pH 7.4 Tris-Hcl buffer containing 0.1 mM EDTA and 40 mM NaCl by fluorescence spectroscopy; type: nucleic-acid assay; conditions: Bos taurus
Outline: as §4

[33] = Drug uptake in nucleus of human HeLa cells at 10 uM after 12 hrs by propidium iodide staining; type: ADME, cell-based
Outline: as §3

Homo sapiens [34] = species on record: Homo sapiens; assay: Stabilization of 32P-ATP labeled human Hum21 [5'-G3(T2AG3)3-3'] G-quadruplex DNA assessed as protection against S1 nuclease-mediated degradation at 2.5 to 7.5 uM pre-incubated for 4 hrs before S1 nuclease addition by PAGE method
Outline: as §1

T1 sequence (O14746 whole entry): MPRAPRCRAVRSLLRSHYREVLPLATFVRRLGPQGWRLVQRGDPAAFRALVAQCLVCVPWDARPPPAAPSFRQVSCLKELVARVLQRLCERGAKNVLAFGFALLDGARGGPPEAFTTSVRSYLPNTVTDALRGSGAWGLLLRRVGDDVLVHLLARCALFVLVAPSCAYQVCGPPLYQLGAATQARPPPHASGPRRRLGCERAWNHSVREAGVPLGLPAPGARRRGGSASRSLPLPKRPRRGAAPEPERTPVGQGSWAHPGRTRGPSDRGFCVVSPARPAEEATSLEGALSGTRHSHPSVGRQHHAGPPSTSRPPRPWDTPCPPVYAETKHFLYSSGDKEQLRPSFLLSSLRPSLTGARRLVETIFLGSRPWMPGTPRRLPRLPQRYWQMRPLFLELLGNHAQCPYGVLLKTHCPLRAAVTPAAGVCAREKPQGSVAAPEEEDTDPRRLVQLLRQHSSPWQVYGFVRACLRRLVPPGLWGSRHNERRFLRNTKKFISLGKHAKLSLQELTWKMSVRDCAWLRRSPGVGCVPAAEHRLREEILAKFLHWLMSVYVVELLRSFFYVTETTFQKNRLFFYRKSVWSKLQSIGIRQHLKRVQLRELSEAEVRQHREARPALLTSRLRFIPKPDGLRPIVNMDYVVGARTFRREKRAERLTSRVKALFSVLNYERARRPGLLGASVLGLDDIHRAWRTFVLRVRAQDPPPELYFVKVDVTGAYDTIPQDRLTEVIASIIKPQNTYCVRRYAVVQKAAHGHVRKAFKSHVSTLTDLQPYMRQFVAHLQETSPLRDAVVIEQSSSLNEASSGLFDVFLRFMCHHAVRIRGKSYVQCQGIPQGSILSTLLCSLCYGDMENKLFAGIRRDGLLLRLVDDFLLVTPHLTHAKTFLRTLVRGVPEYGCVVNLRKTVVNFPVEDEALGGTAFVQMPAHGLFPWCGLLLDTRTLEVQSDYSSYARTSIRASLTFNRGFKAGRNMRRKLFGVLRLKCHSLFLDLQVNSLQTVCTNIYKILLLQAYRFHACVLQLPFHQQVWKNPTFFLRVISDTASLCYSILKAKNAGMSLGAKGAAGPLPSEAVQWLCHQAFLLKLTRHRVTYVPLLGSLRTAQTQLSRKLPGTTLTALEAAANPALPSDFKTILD

CN1CCN(CCCCn2c3ccc(-c4nc5cc(N6CCN(CCO)CC6)ccc5[nH]4)cc3c3cc(-c4nc5cc(N6CCN(CCO)CC6)ccc5[nH]4)ccc32)CC1
Activity (Calf thymus DNA [1]): inactive | Ratio [2]: 500 | Activity (Homo sapiens [3]): Active | DC50 ([4]; read-out: DC50): 7710 nM | IC50 (HEK-293T [5]): 8000 nM | Kd [6]: 50 nM | Activity (HeLa [7]): Active | Activity (A549 [8]): Active | Activity (Homo sapiens [9]): Active | Activity (Homo sapiens [10]): Active | Activity (HFF [11]): Non-toxic | inhibition (HEK-293T [12]): Active | Activity (HFF [13]): Non-toxic | DC50 [14]: 1120 nM | concentration giving total telomerase inhibition [15]: 1 µM | inhibition (HeLa [16]): Active | Activity (HEK-293T [17]): Active | Drug uptake [18]: Active | Kd [19]: 80 nM | Drug uptake [20]: Active | Kd [21]: 30 nM | IC50 (A549 [22]): 8000 nM | ΔTm (Homo sapiens [23]): 19 °C | IC50 (HeLa [24]): 8000 nM | Activity (HeLa [25]): 55% | Kd [26]: 30 nM | DC50 ([27]; read-out: DC50): > 8000 nM | Kd (Calf thymus DNA [28]): 25000 nM | ΔTm (Homo sapiens [29]): 15 °C | Activity (HeLa [30]): Active | IC50 [31]: 600 nM | Activity (Calf thymus DNA [32]): inactive | Drug uptake [33]: Active

CN1CCN(CCCCn2c3ccc(-c4nc5cc(-c6nc7cc(N8CCN(C)CC8)ccc7[nH]6)ccc5[nH]4)cc3c3cc(-c4nc5cc(-c6nc7cc(N8CCN(C)CC8)ccc7[nH]6)ccc5[nH]4)ccc32)CC1
Activity (Calf thymus DNA [1]): Active | Ratio [2]: 234 | DC50 [4]: Not Active | Kd [6]: 380 nM | Activity (Homo sapiens [9]): Active | inhibition (HEK-293T [12]): Active | DC50 [14]: 1360 nM | concentration giving total telomerase inhibition [15]: 3 µM | inhibition (HeLa [16]): Active | Kd [19]: 180 nM | Kd [21]: 150 nM | ΔTm (Homo sapiens [23]): 10 °C | Kd [26]: 230 nM | DC50 [27]: Not Active | Kd (Calf thymus DNA [28]): 89000 nM | ΔTm (Homo sapiens [29]): 10 °C | IC50 [31]: 1800 nM | Activity (Calf thymus DNA [32]): inactive

CN1CCN(CCCCn2c3ccc(-c4nc5cc(N6CCOCC6)ccc5[nH]4)cc3c3cc(-c4nc5cc(N6CCOCC6)ccc5[nH]4)ccc32)CC1
Activity (Calf thymus DNA [1]): inactive | Ratio [2]: 650 | DC50 [4]: Not Active | Kd [6]: 480 nM | Activity (Homo sapiens [9]): Active | inhibition (HEK-293T [12]): Active | DC50 [14]: 1010 nM | concentration giving total telomerase inhibition [15]: 3 µM | inhibition (HeLa [16]): Active | Kd [19]: 190 nM | ΔTm (Homo sapiens [23]): 7 °C | Kd [26]: 330 nM | DC50 [27]: Not Active | Kd (Calf thymus DNA [28]): 312000 nM | ΔTm (Homo sapiens [29]): 8 °C | IC50 [31]: 1600 nM | Activity (Calf thymus DNA [32]): inactive

CN1CCN(CCCCn2c3ccc(-c4nc5cc(N6CCN(C)CC6)ccc5[nH]4)cc3c3cc(-c4nc5cc(N6CCN(C)CC6)ccc5[nH]4)ccc32)CC1
Activity (Calf thymus DNA [1]): inactive | Ratio [2]: 576 | DC50 [4]: Not Active | IC50 (HEK-293T [5]): 8000 nM | Kd [6]: 340 nM | Activity (HeLa [7]): Active | Activity (A549 [8]): Active | Activity (Homo sapiens [9]): Active | Activity (Homo sapiens [10]): inactive | Activity (HFF [11]): Non-toxic | inhibition (HEK-293T [12]): Active | Activity (HFF [13]): Non-toxic | DC50 [14]: 610 nM | concentration giving total telomerase inhibition [15]: 1 µM | inhibition (HeLa [16]): Active | Activity (HEK-293T [17]): Active | Drug uptake [18]: Active | Kd [19]: 150 nM | Drug uptake [20]: Active | Kd [21]: 100 nM | IC50 (A549 [22]): 8000 nM | ΔTm (Homo sapiens [23]): 16 °C | IC50 (HeLa [24]): 8000 nM | Activity (HeLa [25]): 25% | Kd [26]: 130 nM | DC50 [27]: Not Active | Kd (Calf thymus DNA [28]): 196000 nM | ΔTm (Homo sapiens [29]): 12 °C | Activity (HeLa [30]): Active | IC50 [31]: 900 nM | Activity (Calf thymus DNA [32]): inactive | Drug uptake [33]: Active | Activity (Homo sapiens [34]): Active
